The nature of test [1]: OD615 S. cerevisiae growth inhibition, permissive medium, pilot counter-assay, permissive growth control for S. cerevisiae lifespan shortening project (AID 705;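 active = growth inhibition above 25% in both replicates, a cutoff set 3 SD above the mean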). The following applies: OD615, 24 h, at 10 µM, active compounds read high. An outline of the steps:
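System: Engineered DeaD yeast | Buffer or medium: SC raffinose/galactose permissive medium | Doses: 10 µM single dose, 0.25% DMSO | Times: 24 h exposure, 30 °C | Measured by: OD615 turbidity read | Read-out: Yeast growth inhibition indicated by reduced 24 h OD615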

The nature of test [2]: Restrictive medium S. cerevisiae growth inhibition, OD615, pilot screen of yeast lifespan reduction project, restrictive growth control (AID 706;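 active = growth inhibition above a set limit, 3 SD over mean compound inhibition, in both replicates, cut at about 43% in these data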;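 note: modified DeaD lifespan yeast strain shifted to restrictive glucose medium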). The note with it: OD615, 48 h, at 10 µM, active compounds read high. Summed up:
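Assay system: engineered S. cerevisiae DeaD strain; Buffer or medium: CSMM-D glucose medium; Dosing: 10 µM compound, 0.25% DMSO; Times: cell pre-growth 4 h, compound exposure 48 h, 30 °C; Detection: absorbance (optical density) measured at 615 nm.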

Test [3] can be described thus: viability gain of MRP-1-high H69AR cells under doxorubicin, pilot screen, MRP-1 activator project, CellTiter-Glo, duplicate (AID 807).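 Note: compound pretreatment 18-22 h then 72 h combined with doxorubicin; 0% = doxorubicin alone and 100% = vehicle without doxorubicin.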 The note with it: H69AR viability with doxorubicin, CellTiter-Glo luminescence; at 10 µM; active compounds read high. A general note: ATP-based viability assays read luminescence as a measure of living cells.
The nature of test [4]: growth suppression of beta-catenin knockout HCT116, pilot screen, human colon tumor cells (AID 823;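 active = cell viability at or below a set limit in both duplicate runs, the limit being the all-compound median minus 4 SD, cut at about 23% in these data, passing the limit was not always enough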;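 note: 0% = wells killed by 20 µM Hyamine and 100% = untreated DMSO cell wells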). The following applies: CellTiter-Glo, 60 h, at 10 µM, active compounds read low.
Test [5] in a line: growth suppression of PTEN-deleted HCT116, pilot screen, cell-based, HCT116 clonal line, CellTiter-Glo (AID 824;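 active = viability at or below 27.92% in each of two runs, the all-compound median minus 4 SD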;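 note: 0% = 20 µM Hyamine control and 100% = vehicle cell control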). The following applies: 60 h, at 10 µM, active compounds read low.
Test [6] can be described thus: inhibitors of the yeast RAM network, pilot screen, dse1pr::URA3 reporter, 5-FOA selection (AID 869;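 active = inhibition over a set limit, the all-compound mean plus 3 SD, in both replicate runs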;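 note: 0% = DMSO wells with no growth and 100% = 10 µM 1-NA-PP1 with full growth; RAM network block rescues cells from 5-FOA so hits raise OD615 growth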). The following applies: S. cerevisiae dse1pr::URA3 5-FOA growth, OD615, 2 d; at 10 µM; active compounds read high; strain carries analog-sensitive mutant Cbk1 kinase.
The nature of test [7]: RAM signaling pathway blockade in yeast – S. cerevisiae, Pdr1DBD-CYC8 efflux-inhibited sensitized strain, primary screen (AID 1298;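 active = RAM network inhibition above 8.4% in each of two replicates, 3 SD over the compound average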;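 note: 0% = DMSO untreated cells without growth and 100% = 10 µM 1-NA-PP1 full growth; higher means more yeast growth rescued from 5-FOA killing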). The note with it: S. cerevisiae cbk1-as DSE1-URA3 strain, 5-FOA growth OD615, 2 d; at 50 µM; active compounds read high.

Values without a mark were called inactive. Inconclusive results are not listed. The source made the active and inactive calls.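 Rule for the calls, unless noted: active = viability increase at or above a cutoff of the median across tested compounds plus 3 SD (cut at about 8.5% in these data, passing the limit was not always enough); inconclusive = some gains above the cutoff, reason not given; inactive = the rest.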

As a reminder, the viability is a read-out of living cells in per cent, often relative to untreated cells. One may read the inhibition as the drop in the measured response relative to a control, in per cent.

Turning to `COc1cc(Nc2cc(C)nc3nc(C)nn23)cc(OC)c1OC`, the results for the growth inhibition in test [1] and in test [2] were 2.3% and 6.15%, respectively. In addition, the viability increase in test [3] is -1.11%. The figures for the viability in test [4] and in test [5] were 95.7% and 104%, respectively. In test [6], the inhibition was 0.525%. Moreover, the RAM network inhibition in test [7] is 4.23%.

On to `CCCc1cc(C(=O)Nc2cccnc2)no1`, for which the figures for the growth inhibition in test [1] and in test [2] were 0.43% and -0.16%, respectively. In test [3], the viability increase is -1.86%. Further, the viability in test [4] was 100%; in test [5] it was 94.9%. The inhibition in test [6] was 0.915%. Moreover, the RAM network inhibition in test [7] was -0.87%.

With `CCCSC1=C(C#N)C(c2ccc(Cl)cc2Cl)CC(=O)N1` (stereo not drawn), the growth inhibition in test [1] is 3.83%; in test [2] it was 24%. In addition, in test [3], the viability increase is -1.42%. For the same compound, the viability was 83.5% in test [4] and 79.4% in test [5]. In addition, the inhibition in test [6] is 1.54%. Besides, in test [7], the RAM network inhibition is 3.58%.

In the case of `CCCCn1c(CCC(=O)O)ccc1-c1cccs1`, the growth inhibition was 6.82% in test [1] and 10.6% in test [2]. For the same compound, the viability increase in test [3] is -3.36%. Besides, the figures for the viability in test [4] and in test [5] were 97.1% and 94.8%, respectively. Besides, the inhibition in test [6] is 0.85%. Moreover, the RAM network inhibition in test [7] is -1.84%.

As for `O=C(NCc1cccnc1)NC1(c2ccccc2)CC1`, the growth inhibition in test [1] was -2.17%; in test [2], -17.7%. Besides, the viability increase in test [3] is 0.15%. Moreover, the viability in test [4] is 106%; in test [5], 100%. The inhibition in test [6] was 0.49%. The RAM network inhibition in test [7] is 0.4%.

`Cc1cc(=O)oc2cc3c(cc12)OCCN3`: the growth inhibition in test [1] is 5.96%; in test [2], 2.04%. For the same compound, in test [3], the viability increase is -1.47%. For the same compound, the viability in test [4] is 93%; in test [5] it was 97.6%. Further, the inhibition in test [6] is 2.65%. Besides, the RAM network inhibition in test [7] is 3.78%.

Take `COc1cccc(C2NC(=O)NC(C)=C2C(=O)Nc2cc(OC)ccc2OC)c1` (stereo not drawn): the values for the growth inhibition in test [1] and in test [2] were -7.14% and 0.605%, respectively. In addition, the viability increase in test [3] is -0.51%. For the same compound, the viability is 95.2% in test [4] and 94.9% in test [5]. Also, the inhibition in test [6] was 1.15%. Also, in test [7], the RAM network inhibition was 5.92%.

On to `CC(=O)Nc1ccc(S(=O)(=O)c2ccc(N)cc2)cc1N`, for which the results for the growth inhibition in test [1] and in test [2] were -3.35% and 2.46%, respectively. Also, in test [3], the viability increase is -1.15%. Besides, the figures for the viability in test [4] and in test [5] were 104% and 98.8%, respectively. Further, the inhibition in test [6] is 2.1%. The RAM network inhibition in test [7] was 3.91%.

Consider `CC(C)c1ccc(NC(=O)c2cccnc2)cc1`, for which the growth inhibition in test [1] was -3.85%; in test [2], -12.2%. Moreover, in test [3], the viability increase is 0.68%. In addition, the viability in test [4] was 89.4%; in test [5] it was 94.3%. Moreover, in test [6], the inhibition was 0.32%. The RAM network inhibition in test [7] was 2.26%.

Consider `O=C(NCc1ccc2c(c1)OCO2)C1CCC(CNc2c(N3CCCC3)c(=O)c2=O)CC1` (stereo not drawn), for which the growth inhibition is -5.55% in test [1] and -7.12% in test [2]. For the same compound, the viability increase in test [3] was -1.29%. Further, the viability was 104% in test [4] and 102% in test [5]. The inhibition in test [6] is 3.97%. In addition, the RAM network inhibition in test [7] was 1.53%.

Regarding `CCNc1nc(NCC)nc(Oc2ccc(OCC)nn2)n1`, the figures for the growth inhibition in test [1] and in test [2] were -15.2% and -14.6%, respectively. Besides, the viability increase in test [3] is -0.87%. Further, the viability in test [4] was 88.1%; in test [5], 92.2%. For the same compound, in test [6], the inhibition is 2.82%. Also, in test [7], the RAM network inhibition is 4.95%.

In the case of `COC(=O)CN(c1ccccc1)S(=O)(=O)c1ccccc1`, the growth inhibition in test [1] was -15.8%; in test [2], -2.47%. Moreover, in test [3], the viability increase is -0.03%. The viability in test [4] was 101%; in test [5], 99.8%. Besides, the inhibition in test [6] was 1.01%. For the same compound, in test [7], the RAM network inhibition was 0.88%.

Take `C=CCNc1oc(Cc2cccc3ccccc23)nc1C#N`: the growth inhibition is -19.8% in test [1] and -9.46% in test [2]. Moreover, in test [3], the viability increase is -3.89%. The values for the viability in test [4] and in test [5] were 107% and 88%, respectively. For the same compound, the inhibition in test [6] is 1.04%. For the same compound, the RAM network inhibition in test [7] is 2.18%.

As to `Cc1ccc(S(=O)(=O)n2ccnc2)cc1C`, the growth inhibition is -7.98% in test [1] and -8.12% in test [2]. Also, the viability increase in test [3] was -0.49%. Besides, the viability in test [4] is 96.1%; in test [5], 88.9%. For the same compound, in test [6], the inhibition was 1.86%. For the same compound, the RAM network inhibition in test [7] was 2.35%.

With `CCOc1ccc(OCC)c(S(=O)(=O)NCc2ccc3c(c2)OCO3)c1`, the growth inhibition in test [1] was -9.29%; in test [2], -2.62%. The viability increase in test [3] was -2.97%. Besides, the figures for the viability in test [4] and in test [5] were 95.1% and 96.5%, respectively. In addition, the inhibition in test [6] is 1.52%. In addition, in test [7], the RAM network inhibition was 5.31%.

As for `CCOC(=O)c1[nH]c(C)c(C(=O)Nc2ccc(C)c(C)c2)c1C`, the growth inhibition in test [1] was -12.6%; in test [2], -10.7%. In addition, the viability increase in test [3] was -4.91%. Besides, the viability in test [4] is 64.1%; in test [5] it was 45.9%. Besides, the inhibition in test [6] is 1.46%. Further, the RAM network inhibition in test [7] is 1.84%.

Consider `COCCNC(=O)c1ccccc1NC(=O)C1COc2ccccc2O1` (stereo not drawn), for which the growth inhibition is -3.84% in test [1] and -0.665% in test [2]. For the same compound, the viability increase in test [3] was -0.74%. The viability in test [4] was 95.8%; in test [5], 102%. Also, the inhibition in test [6] is 2.8%. Further, in test [7], the RAM network inhibition is 4.39%.

For `COc1cc(NC(=O)c2cc3ccccc3o2)c(OC)cc1Cl`, the growth inhibition in test [1] is -7.12%; in test [2], -6.08%. Further, in test [3], the viability increase is -4.12%. For the same compound, the viability is 80.7% in test [4] and 73.6% in test [5]. The inhibition in test [6] is 3.16%. Moreover, the RAM network inhibition in test [7] is 9.24%.

In the case of `O=C(CSc1nnnn1-c1cccc2c1CCCC2)N1CCOCC1`, the growth inhibition in test [1] is -3.82%; in test [2], -27.1%. Also, the viability increase in test [3] is -3.02%. Further, the viability in test [4] is 95.4%; in test [5], 94.5%. Further, in test [6], the inhibition was 0.68%. The RAM network inhibition in test [7] was 2.95%.

On to `O=C(CSc1nnc(-c2cccnc2)n1Cc1ccco1)c1ccc(Br)cc1`, for which the growth inhibition in test [1] is 1.25%; in test [2] it was 32.4%. Further, the viability increase in test [3] is -1.99%. Moreover, the viability in test [4] was 79.9%; in test [5], 86.8%. Also, the inhibition in test [6] is 0.005%. Also, the RAM network inhibition in test [7] was 10%.

As to `c1ccc(-c2csc3nnc(SCc4ccc5c(c4)OCO5)n23)cc1`, the growth inhibition was 22.1% in test [1] and 64.5% (active) in test [2]. In addition, in test [3], the viability increase is -2.01%. The viability in test [4] is 93.2%; in test [5], 82.7%. Also, the inhibition in test [6] is 0.87%. In test [7], the RAM network inhibition is 3.09%.

Turning to `COC(=O)C1CCN(C(c2ccc(OC)c(OC)c2)c2sc3nc(C)nn3c2O)CC1` (stereo not drawn), the growth inhibition was 7.23% in test [1] and 4.6% in test [2]. Moreover, in test [3], the viability increase is 0.34%. Moreover, the viability in test [4] is 109%; in test [5] it was 96.9%. For the same compound, the inhibition in test [6] is -1.08%. Moreover, the RAM network inhibition in test [7] is 2.68%.

As for `CCOC(=O)C1CCCN(C(=O)c2ccccc2Oc2ccccc2)C1` (stereo not drawn), the growth inhibition in test [1] was -6.35%; in test [2] it was -9.14%. The viability increase in test [3] was -1.3%. Further, the viability in test [4] was 91.1%; in test [5], 102%. In test [6], the inhibition is 0.545%. The RAM network inhibition in test [7] is 1.27%.

Take `Cc1oc(-c2cccs2)nc1CS(=O)CC(=O)NCCCN1CC(C)CC(C)C1` (stereo not drawn): the values for the growth inhibition in test [1] and in test [2] were -8.47% and -12.7%, respectively. The viability increase in test [3] was -1.75%. Also, the results for the viability in test [4] and in test [5] were 93.9% and 92.4%, respectively. Besides, in test [6], the inhibition is 2.27%. Also, in test [7], the RAM network inhibition was 3.39%.
